# In the library only some 5.8% were active in any assay of this set; here they are far more common.
# T cruzi growth-1: blocks T. cruzi growth in NIH3T3 culture | T. cruzi beta-gal in NIH3T3, GalScreen luminescence, 90 h | inhibition, % at 8.34 µM | 5.9% of 77,000 active | AID 624255;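 active means mean inhibition above about 93%, with at least 55% of replicates each passing it, limit read from the data, passing the limit was not always enough; inconclusive means only one of those two conditions holds; inactive means neither condition holds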
# GASC1 inh: inhibitors of human demethylase GASC-1 KDM4C. GST-KDM4C 2-372, H3K9me3 peptide, LANCE TR-FRET. inhibition, % at 12.5 µM. 0.15% of 96,000 active;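 active means mean replicate inhibition above about 25%, with at least 55% of replicates also reaching it, limit read from the data, passing the limit was not always enough; inconclusive means only one of those two conditions met; inactive means neither condition met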
#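 Compound: one test concentration per compound; Material: GST-GASC-1 enzyme fragment 2-372; Amount: GASC-1 enzyme at 10 nM final in reaction; Also added: H3K9me3 peptide substrate, Fe(II), 2-oxoglutarate; Technique: LANCE TR-FRET; Times: 30 min demethylation and 1 h detection at room temperature.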
# Pf Dd2 growth: inhibitors of Plasmodium falciparum Dd2 growth; P. falciparum Dd2 growth, SYBR Green, 72 h; stronger effect = lower value; activity change, % at 10 µM; 2.3% of 94,000 active; AID 1159554; in the data active means activity change below about -80%; inconclusive means no clear call, values can overlap the other calls
# IDH1 R132H inh: IDH1 R132H (human) inhibition; O75874; IDH1 R132H reductase, diaphorase/resazurin fluorescence, 60 min; inhibition, % at 10 µM; 0.18% of 70,000 active; in the data active means inhibition above about 34%; inconclusive means no clear call, values can overlap the other calls; inactive means below about 11%;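 further: 0% = DMSO and 100% = no enzyme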
# Target sequence (O75874 whole entry R132H): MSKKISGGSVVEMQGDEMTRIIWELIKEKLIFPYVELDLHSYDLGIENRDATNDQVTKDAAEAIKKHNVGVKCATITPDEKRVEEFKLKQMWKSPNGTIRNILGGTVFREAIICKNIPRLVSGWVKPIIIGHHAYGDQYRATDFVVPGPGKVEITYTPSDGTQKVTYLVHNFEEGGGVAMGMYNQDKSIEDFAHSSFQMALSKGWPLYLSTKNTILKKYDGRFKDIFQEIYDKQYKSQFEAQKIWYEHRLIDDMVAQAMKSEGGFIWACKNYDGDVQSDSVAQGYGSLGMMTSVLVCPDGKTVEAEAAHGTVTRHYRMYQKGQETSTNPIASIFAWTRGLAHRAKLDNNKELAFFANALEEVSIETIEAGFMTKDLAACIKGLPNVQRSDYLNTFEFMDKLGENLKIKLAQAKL
# T cruzi growth-2: blocks T. cruzi growth in NIH3T3 host cells. T. cruzi beta-gal in NIH3T3, GalScreen luminescence, 90 h. shares compounds with T cruzi growth-1. inhibition, % at 8.35 µM. AID 651739. 72% of 5,600 active;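 active means mean replicate inhibition above about 95% and at least 55% of replicates individually reaching it, limit read from the data; inconclusive means only one of the two criteria is met; inactive means neither criterion is met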
# T cruzi growth-3: Trypanosoma cruzi proliferation inhibition. T. cruzi beta-gal in NIH3T3, GalScreen luminescence, 90 h. shares compounds with T cruzi growth-1. 21% of 5,600 active. inhibition, % at 2.09 µM;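 active means mean inhibition above about 95%, with at least 55% of replicates also reaching it, limit read from the data; inconclusive means meets just one of the two conditions; inactive means meets neither condition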;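 further: plate controls were neutral control median for no effect and positive control median for full effect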
# 3T3 cytotox: cytotoxicity in mouse NIH/3T3 fibroblasts | shares compounds with T cruzi growth-1 | NIH/3T3 viability, CellTiter-Glo ATP luminescence, 90 h | cytotoxicity (signal decrease), % at 8.35 µM | 14% of 5,600 active | AID 651742;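 active means mean signal decrease across replicates above about 35% based on untreated-well scatter, with enough replicates individually passing, limit read from the data; inconclusive means no rule stated though some were filed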;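 further: 0% = median of neutral control wells and 100% = median of positive control wells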
# 3T3 cytotox 2: kills mouse NIH/3T3 fibroblasts; NIH/3T3 viability, CellTiter-Glo ATP luminescence, 90 h; 56% of 5,600 active; inhibition, % at 24.9 µM; shares compounds with T cruzi growth-1;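 active means mean loss of cell viability signal at or above a set limit, and enough replicates individually reaching it; inconclusive means meets only the mean limit or only the replicate share; inactive means meets neither condition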;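 further: 0% = median of neutral control wells and 100% = median of positive control wells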
# * = called active by the depositor; ? = inconclusive; · = not tested or not shown.
SMILES,T cruzi growth-1,GASC1 inh,Pf Dd2 growth,IDH1 R132H inh,T cruzi growth-2,T cruzi growth-3,3T3 cytotox,3T3 cytotox 2
C[C@H]1CN([C@@H](C)CO)C(=O)c2cccc(NC(=O)Nc3ccccc3)c2O[C@@H]1CN(C)Cc1ccc(C(=O)Nc2ccccc2N)cc1,100*,-1,-88*,·,101*,99*,?,80*
COC(=O)N(C)C[C@@H]1OCc2cn(nn2)CCCC(=O)N([C@H](C)CO)C[C@H]1C,-250,·,-17,1,·,·,·,·
C[C@@H]1CCCCO[C@H](CN(C)Cc2ccc(C(F)(F)F)cc2)[C@@H](C)CN([C@H](C)CO)C(=O)c2cc(NC(=O)c3ccccc3)ccc2O1,93,0,-37,·,·,·,·,·
O=C(c1ccc(F)cc1)N1CCCCN2[C@H](CO)[C@H](c3ccc(/C=C/c4ccccc4)cc3)[C@@H]2C1,111*,-2,-18,·,107*,?,23,105*
CCN(C[C@@H]1N[C@@H](CO)[C@H]1c1ccc(-c2ccc(F)cc2)cc1)C(=O)CN(C)C,109*,0,-81*,·,100*,89,?,104*
C[C@H]1CCCCO[C@@H](CN(C)S(=O)(=O)c2cccs2)[C@@H](C)CN([C@@H](C)CO)C(=O)c2cc(NC(=O)Nc3ccc(F)cc3)ccc2O1,99*,0,-45,-2,109*,59,18,27*
Cc1cccc(-c2ccc([C@H]3[C@H](CO)N4CCCCN(Cc5cncnc5)C[C@@H]34)cc2)c1,103*,0,7,·,100*,75,9,11
C[C@@H]1CN([C@@H](C)CO)S(=O)(=O)c2ccc(-c3ccncc3)cc2O[C@H]1CN(C)C(=O)Nc1ccc(C(F)(F)F)cc1,83,0,17,0,·,·,·,·
Cc1ccccc1-c1ccc([C@@H]2[C@@H](CO)N3CCCCN(S(=O)(=O)c4cn(C)cn4)C[C@H]23)cc1,89,-1,-37,·,·,·,·,·
O=C(C[C@H]1C[C@H]2c3cc(NC(=O)c4ccc5c(c4)OCO5)ccc3O[C@H]2[C@H](CO)O1)NCc1cccnc1,-40,-3,1,0,·,·,·,·
C[C@@H]1CN([C@@H](C)CO)S(=O)(=O)c2ccc(-c3ccc(C(=O)N(C)C)cc3)cc2O[C@@H]1CN(C)Cc1ccc2c(c1)OCO2,?,-1,-48,0,90,81,26,92*
C[C@@H]1CN([C@H](C)CO)C(=O)c2cccc(NC(=O)Nc3ccc4c(c3)OCO4)c2O[C@H]1CN(C)Cc1ccc(C(=O)Nc2ccccc2N)cc1,112*,0,-86*,·,102*,92,-1,71*
COCC#Cc1ccc([C@@H]2[C@@H](CO)N3CCCCN(Cc4cncnc4)C[C@@H]23)cc1,106*,0,23,·,?,-11,7,-1
C[C@@H]1CN([C@@H](C)CO)C(=O)Cc2cc(NC(=O)Nc3ccc4c(c3)OCO4)ccc2O[C@@H]1CN(C)Cc1ccc(Oc2ccccc2)cc1,4,-1,-5,·,·,·,·,·
Cc1ccc(S(=O)(=O)N[C@@H]2CC[C@@H](CC(=O)N3CCN(c4ccccc4)CC3)O[C@@H]2CO)cc1,32,0,10,0,·,·,·,·
CNC(=O)C[C@@H]1CC[C@H]2[C@H](COc3ccc(NC(=O)Nc4ccccc4)cc3C(=O)N2C)O1,6,2,2,·,·,·,·,·
O=C(C1CCCC1)N1CCCCN2[C@@H](CO)[C@@H](c3ccc(C#CC4CC4)cc3)[C@@H]2C1,93,·,-39,·,·,·,·,·

# Bioassay records from PubChem.
